Laboratory results from ChEMBL document CHEMBL3045489, “Synthesis, fungicidal activity, and QSAR of a series of 2-dichlorophenyl-3-triazolylpropyl ethers” (J Agric Food Chem, 2000).
Converted amounts (≈) assume the structure as drawn. The source made the active and inactive calls. No cut-off for these calls is given here.

How the values were obtained:
[1] = system: Oculimacula yallundae; assay: Antifungal activity against Oculimacula yallundae assessed as inhibition of radial growth on potato dextrose; type: functional, organism-based
How it was run: (§1)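 Radial growth inhibition on potato dextrose or Czapek agar across 100-0.1 mg L-1. ED50 calculated for each compound.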

[2] = system: Fusarium graminearum; assay: Antifungal activity against Fusarium graminearum assessed as inhibition of radial growth on potato dextrose; type: functional, organism-based; how it was run: as §1
[3] = system: Podosphaera fuliginea; assay: Fungicidal activity against Podosphaera fuliginea inoculated in […] placed in growth room after 24 hr incubation assessed as direct protection after 6 to 10 days; type: functional
[4] = system: Cercospora beticola; assay: Antifungal activity against Cercospora beticola assessed as inhibition of radial growth on potato dextrose; type: functional, organism-based; how it was run: as §1
[5] = system: Uromyces appendiculatus; assay: Fungicidal activity against Uromyces appendiculatus inoculated in Phaseolus vulgaris placed in growth room after 24 hr incubation assessed as direct protection after 6 to 10 days; type: functional
How it was run: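 Bean plants grown at 22 ± 1 °C, 80 ± 10% RH. Compound in acetone/water (1:4 v/v) with Tween 20 (0.4 mg mL-1) was sprayed on leaves until moist at 100 to 0.001 mg L-1. One day later leaves were inoculated with U. appendiculatus uredospores (1 × 10^5 spores mL-1), held 24 h at 22 ± 2 °C and 100% RH, then moved to the growth room. Scored at 6, 8 and 10 days as MIC.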

[6] = system: Bipolaris maydis; assay: Antifungal activity against Cochliobolus heterostrophus assessed as inhibition of radial growth on potato dextrose; type: functional, organism-based; how it was run: as §1
[7] = system: Botrytis cinerea; assay: Antifungal activity against Botryotinia fuckelianaassessed as inhibition of radial growth on potato dextrose; type: functional, organism-based; how it was run: as §1
[8] = system: Podosphaera fuliginea; assay: Fungicidal activity against Podosphaera fuliginea inoculated in […] placed in growth room after 24 hr incubation assessed as disease cure after 24 hr of inoculation; type: functional
[9] = system: Pyrenophora teres; assay: Antifungal activity against Pyrenophora teres assessed as inhibition of radial growth on potato dextrose; type: functional, organism-based
[10] = system: Ustilago maydis; assay: Antifungal activity against Ustilago maydis assessed as inhibition of radial growth on potato dextrose; type: functional, organism-based; conditions: Mycosarcoma maydis
[11] = target: T1, Lanosterol 14-alpha demethylase (Mycosarcoma maydis, UniProt P49602); assay: Inhibition of 14alpha-demethylase Ustilago maydis ATCC 14826 assessed as reduction in 14alpha-methylfecosterol; conditions: read-out: I50 (converted)
T1 sequence (P49602 whole entry): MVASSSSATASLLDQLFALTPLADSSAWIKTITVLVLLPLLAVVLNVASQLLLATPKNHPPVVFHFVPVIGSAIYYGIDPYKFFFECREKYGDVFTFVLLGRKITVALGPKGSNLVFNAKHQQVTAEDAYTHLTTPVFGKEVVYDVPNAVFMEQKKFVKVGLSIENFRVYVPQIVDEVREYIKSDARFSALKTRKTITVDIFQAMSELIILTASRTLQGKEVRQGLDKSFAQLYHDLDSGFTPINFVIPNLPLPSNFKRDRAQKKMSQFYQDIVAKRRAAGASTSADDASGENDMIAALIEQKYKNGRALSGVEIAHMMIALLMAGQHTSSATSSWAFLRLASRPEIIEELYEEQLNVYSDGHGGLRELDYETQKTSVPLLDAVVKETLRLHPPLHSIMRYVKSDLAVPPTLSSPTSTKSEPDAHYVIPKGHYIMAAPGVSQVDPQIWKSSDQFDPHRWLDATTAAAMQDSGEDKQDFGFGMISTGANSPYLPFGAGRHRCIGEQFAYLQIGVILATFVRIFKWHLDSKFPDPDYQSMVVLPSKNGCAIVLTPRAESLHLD
How it was run: (§2)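 Actively growing broth cultures of U. maydis ATCC 14826 were incubated 18 h with increasing compound concentrations. Sterols were then extracted and analysed, and 14α-demethyl and 14α-methyl sterols quantified.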

[12] = target: T2, Lanosterol 14-alpha demethylase (Mycosarcoma maydis) (UniProt P49602); assay: Inhibition of 14alpha-demethylase Ustilago maydis ATCC 14826 assessed as reduction in ergosterol; how it was run: as §2
T2 sequence (whole entry): T1 sequence (P49602 whole entry)

[13] = target: T2, Lanosterol 14-alpha demethylase (Mycosarcoma maydis); assay: Inhibition of 14alpha-demethylase Ustilago maydis ATCC 14826 assessed as reduction in ergosta-5,7-dien-3-ol; how it was run: as §2

For `C=C(Cn1cncn1)c1ccc(Cl)cc1Cl`, the EC50 [1] was 0.45 µg/mL (≈ 1.77 µM), the EC50 [2] was 2.9 µg/mL (≈ 11.4 µM) and the MIC [3] was 8 µg/mL (≈ 31.5 µM). For the same compound, the EC50 [4] was 0.6 µg/mL (≈ 2.36 µM), the MIC [5] was 150 µg/mL (≈ 590 µM) and the EC50 [6] was 0.4 µg/mL (≈ 1.57 µM). For the same compound, the EC50 [7] was 4.5 µg/mL (≈ 17.7 µM), the MIC [8] was 1 µg/mL (≈ 3.94 µM) and the EC50 [9] was 0.9 µg/mL (≈ 3.54 µM). It also gave an EC50 [10] of 0.8 µg/mL (≈ 3.15 µM).

Work on `Clc1ccc(C(COCc2ccc3ccccc3c2)Cn2cncn2)c(Cl)c1` (racemic) yielded an EC50 [1] of 1 µg/mL (≈ 2.43 µM), an EC50 [2] of 130 µg/mL (≈ 315 µM) and an MIC [3] of 50 µg/mL (≈ 121 µM). The EC50 [4] was 0.23 µg/mL (≈ 0.558 µM), the MIC [5] was 120 µg/mL (≈ 291 µM) and the EC50 [6] was 0.15 µg/mL (≈ 0.364 µM). The EC50 [7] was 2.8 µg/mL (≈ 6.79 µM), the EC50 [9] was 0.25 µg/mL (≈ 0.606 µM) and the EC50 [10] was 0.18 µg/mL (≈ 0.437 µM).

In the case of `CC(C)=CCOCC(Cn1cncn1)c1ccc(Cl)cc1Cl` (racemic), the EC50 [1] is reported as 1 µg/mL (≈ 2.94 µM), the EC50 [2] is reported as 40 µg/mL (≈ 118 µM) and the MIC [3] is reported as 100 µg/mL (≈ 294 µM). It also gave an EC50 [4] of 0.18 µg/mL (≈ 0.529 µM), an MIC [5] of 160 µg/mL (≈ 470 µM) and an EC50 [6] of 0.13 µg/mL (≈ 0.382 µM). The EC50 [7] was 0.9 µg/mL (≈ 2.65 µM), the EC50 [9] was 0.5 µg/mL (≈ 1.47 µM) and the EC50 [10] was 0.22 µg/mL (≈ 0.647 µM).

Work on `C=C(C)COCC(Cn1cncn1)c1ccc(Cl)cc1Cl` (racemic) yielded an EC50 [1] of 0.5 µg/mL (≈ 1.53 µM), an EC50 [2] of 13 µg/mL (≈ 39.8 µM) and an MIC [3] of 50 µg/mL (≈ 153 µM). For the same compound, the EC50 [4] was 0.15 µg/mL (≈ 0.46 µM), the MIC [5] was 150 µg/mL (≈ 460 µM) and the EC50 [6] was 0.1 µg/mL (≈ 0.307 µM). For the same compound, the EC50 [7] was 1.2 µg/mL (≈ 3.68 µM), the EC50 [9] was 0.75 µg/mL (≈ 2.3 µM) and the EC50 [10] was 0.25 µg/mL (≈ 0.766 µM).

`Clc1ccc([C@H](COCc2ccccc2)Cn2cncn2)c(Cl)c1` showed an EC50 [1] of 0.41 µg/mL (≈ 1.13 µM), an EC50 [2] of 18 µg/mL (≈ 49.7 µM) and an MIC [3] of 80 µg/mL (≈ 221 µM). It also gave an EC50 [4] of 0.16 µg/mL (≈ 0.442 µM), an MIC [5] of 50 µg/mL (≈ 138 µM) and an EC50 [6] of 0.25 µg/mL (≈ 0.69 µM). It also gave an EC50 [7] of 3 µg/mL (≈ 8.28 µM), an EC50 [9] of 0.5 µg/mL (≈ 1.38 µM) and an EC50 [10] of less than 0.1 µg/mL.

Work on `C=CCOC[C@H](Cn1cncn1)c1ccc(Cl)cc1Cl` yielded an EC50 [1] of 0.4 µg/mL (≈ 1.28 µM), an EC50 [2] of 8.5 µg/mL (≈ 27.2 µM) and an MIC [3] of 100 µg/mL (≈ 320 µM). The EC50 [4] was 0.25 µg/mL (≈ 0.801 µM), the MIC [5] was 100 µg/mL (≈ 320 µM) and the EC50 [6] was 0.2 µg/mL (≈ 0.641 µM). The EC50 [7] was 3 µg/mL (≈ 9.61 µM), the IC50 [11] was 1990 nM and the EC50 [9] was 0.8 µg/mL (≈ 2.56 µM). For the same compound, the EC50 [10] was 0.22 µg/mL (≈ 0.705 µM), the inhibition [12] was “Active” and the inhibition [13] was “Active”.

In the case of `CC(C)(C)c1ccc(COCC(Cn2cncn2)c2ccc(Cl)cc2Cl)cc1` (racemic), the EC50 [1] is reported as 1.2 µg/mL (≈ 2.87 µM), the EC50 [2] is reported as 6.5 µg/mL (≈ 15.5 µM) and the MIC [3] is reported as 10 µg/mL (≈ 23.9 µM). The EC50 [4] was 0.28 µg/mL (≈ 0.669 µM), the MIC [5] was 25 µg/mL (≈ 59.8 µM) and the EC50 [6] was 0.4 µg/mL (≈ 0.956 µM). The EC50 [7] was 3.8 µg/mL (≈ 9.08 µM), the MIC [8] was 10 µg/mL (≈ 23.9 µM) and the EC50 [9] was 0.8 µg/mL (≈ 1.91 µM). For the same compound, the EC50 [10] was 0.1 µg/mL (≈ 0.239 µM).

Work on `Clc1ccc(C(COCCCc2ccccc2)Cn2cncn2)c(Cl)c1` (racemic) yielded an EC50 [1] of 2.3 µg/mL (≈ 5.89 µM), an EC50 [2] of 18 µg/mL (≈ 46.1 µM) and an MIC [3] of 100 µg/mL (≈ 256 µM). For the same compound, the EC50 [4] was 0.18 µg/mL (≈ 0.461 µM), the MIC [5] was 200 µg/mL (≈ 512 µM) and the EC50 [6] was 0.19 µg/mL (≈ 0.487 µM). For the same compound, the EC50 [7] was 2.3 µg/mL (≈ 5.89 µM), the EC50 [9] was 1.3 µg/mL (≈ 3.33 µM) and the EC50 [10] was 0.15 µg/mL (≈ 0.384 µM).

`Clc1ccc(C(COCc2ccc(OCc3ccc(OCc4ccccc4)cc3)cc2)Cn2cncn2)c(Cl)c1` (racemic) showed an EC50 [1] of 0.16 µg/mL (≈ 0.278 µM), an EC50 [2] greater than 200 µg/mL and an EC50 [4] of 0.18 µg/mL (≈ 0.313 µM). For the same compound, the MIC [5] was greater than 100 µg/mL, the EC50 [7] was 100 µg/mL (≈ 174 µM) and the EC50 [9] was 0.2 µg/mL (≈ 0.348 µM). For the same compound, the EC50 [10] was 0.2 µg/mL (≈ 0.348 µM).

Compound `Clc1ccc(C(COCc2cccs2)Cn2cncn2)c(Cl)c1` (racemic) has an EC50 [1] of 1.2 µg/mL (≈ 3.26 µM), an EC50 [2] of 1.5 µg/mL (≈ 4.07 µM) and an MIC [3] of 100 µg/mL (≈ 272 µM). It also gave an EC50 [4] of 0.2 µg/mL (≈ 0.543 µM), an MIC [5] of 200 µg/mL (≈ 543 µM) and an EC50 [6] of 0.2 µg/mL (≈ 0.543 µM). The EC50 [7] was 2 µg/mL (≈ 5.43 µM), the EC50 [9] was 0.7 µg/mL (≈ 1.9 µM) and the EC50 [10] was 0.1 µg/mL (≈ 0.272 µM).

With `C=C(Cl)COCC(Cn1cncn1)c1ccc(Cl)cc1Cl` (racemic) the EC50 [1] was 0.5 µg/mL (≈ 1.44 µM), the EC50 [2] was 12 µg/mL (≈ 34.6 µM) and the EC50 [4] was 0.23 µg/mL (≈ 0.664 µM). For the same compound, the MIC [5] was greater than 100 µg/mL, the EC50 [7] was 0.8 µg/mL (≈ 2.31 µM) and the EC50 [9] was 2 µg/mL (≈ 5.77 µM). The EC50 [10] was 0.5 µg/mL (≈ 1.44 µM).

`C#CCOCC(Cn1cncn1)c1ccc(Cl)cc1Cl` (configuration not stated) was tested, and the EC50 [1] was 0.5 µg/mL (≈ 1.61 µM), the EC50 [2] was 25 µg/mL (≈ 80.6 µM) and the EC50 [4] was 0.3 µg/mL (≈ 0.967 µM). The MIC [5] was greater than 100 µg/mL, the EC50 [7] was 3.6 µg/mL (≈ 11.6 µM) and the EC50 [9] was 1.4 µg/mL (≈ 4.51 µM). For the same compound, the EC50 [10] was 0.5 µg/mL (≈ 1.61 µM).
